Records with an inconclusive call do not appear.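 How the source made its calls, unless noted: active means viability at or below 27.92% in each of two runs, the all-compound median minus 4 SD; inconclusive means no clear call, values can overlap the other calls; inactive means the rest.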
Legend:
[1] = S. cerevisiae growth inhibition in permissive medium (OD615), pilot counter-assay for S. cerevisiae lifespan shortening project, permissive growth control (AID 705;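 active means growth inhibition above 25% in both replicates, a cutoff set 3 SD above the mean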); settings: OD615, 24 h, at 10 µM, hits give high values
Procedure, shortened: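 assay system = Saccharomyces cerevisiae strain carrying genetically modified DeaD replicative-lifespan system | technique = absorbance (optical density) at 615 nm | buffer or medium = permissive raffinose/galactose medium | timing = cells pre-grown 4 h, then 24 h compound exposure, 30 °C humidified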

[2] = S. cerevisiae growth inhibition in restrictive medium, OD615, pilot screen, restrictive growth control, yeast lifespan reduction project (AID 706;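 active means growth inhibition above a set limit, 3 SD over mean compound inhibition, in both replicates, cut at about 43% in these data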;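 further: modified DeaD lifespan yeast strain shifted to restrictive glucose medium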); settings: OD615, 48 h, at 10 µM, hits give high values
Procedure, shortened: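 System: modified S. cerevisiae. Buffer or medium: CSMM-D glucose medium. Incubation: 4 h pre-growth plus 48 h compound exposure, 30 °C. Detection: absorbance (optical density) measured at 615 nm.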

[3] = doxorubicin toxicity protection in MRP-1 cells – H69AR cells, CellTiter-Glo, duplicate, MRP-1 activator project, pilot screen (AID 807;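 active means viability increase at or above a cutoff of the median across tested compounds plus 3 SD, cut at about 8.5% in these data, passing the limit was not always enough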;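 further: compound pretreatment 18-22 h then 72 h combined with doxorubicin; 0% = doxorubicin alone and 100% = vehicle without doxorubicin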); settings: H69AR viability with doxorubicin, CellTiter-Glo luminescence; at 10 µM; hits give high values
[4] = viability of HCT116 without oncogenic beta-catenin – human colon tumor cells, pilot screen (AID 823;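 active means cell viability at or below a set limit in both duplicate runs, the limit being the all-compound median minus 4 SD, cut at about 23% in these data, passing the limit was not always enough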;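 further: 0% = wells killed by 20 µM Hyamine and 100% = untreated DMSO cell wells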); settings: HCT116 beta-catenin knockout viability, CellTiter-Glo, 60 h; at 10 µM; hits give low values
[5] = viability of PTEN-null HCT116 cells – cell-based, HCT116 clonal line, CellTiter-Glo, pilot screen (AID 824); settings: HCT116 PTEN-deleted viability, 60 h, at 10 µM, hits give low values;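 further: 0% = 20 µM Hyamine control and 100% = vehicle cell control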
[6] = RAM pathway blockade in budding yeast – dse1pr::URA3 reporter, 5-FOA selection, pilot screen (AID 869;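 active means inhibition over a set limit, the all-compound mean plus 3 SD, in both replicate runs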;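 further: 0% = DMSO wells with no growth and 100% = 10 µM 1-NA-PP1 with full growth; RAM network block rescues cells from 5-FOA so hits raise OD615 growth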); settings: S. cerevisiae dse1pr::URA3 5-FOA growth, OD615, 2 d; at 10 µM; hits give high values; strain carries analog-sensitive mutant Cbk1 kinase
[7] = RAM signaling pathway blockade in yeast – S. cerevisiae, Pdr1DBD-CYC8 efflux-inhibited sensitized strain, primary screen (AID 1298;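 active means RAM network inhibition above 8.4% in each of two replicates, 3 SD over the compound average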;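 further: 0% = DMSO untreated cells without growth and 100% = 10 µM 1-NA-PP1 full growth; higher means more yeast growth rescued from 5-FOA killing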); settings: S. cerevisiae cbk1-as DSE1-URA3 strain, 5-FOA growth OD615, 2 d; at 50 µM; hits give high values

O=C(Cn1c(-c2cncs2)nc2ccccc21)NCCc1ccccc1
inactive: growth inhibition [1] -6.77% | growth inhibition [2] -8.58% | viability increase [3] -2.77% | viability [4] 99.6% | viability [5] 92.7% | inhibition [6] 1.25% | RAM network inhibition [7] 4.43%

Cc1nc2ccc(NC(=O)c3ccc(Cl)s3)cc2s1
inactive: growth inhibition [1] -7.99% | growth inhibition [2] -7.74% | viability increase [3] -3.83% | viability [4] 106% | viability [5] 97.1% | inhibition [6] 1.84% | RAM network inhibition [7] 4.46%

CCOc1ccccc1NC(=O)CSc1nnc(-c2ccccn2)n1Cc1ccco1
inactive: growth inhibition [1] -4.62% | growth inhibition [2] 11.5% | viability increase [3] -1.92% | viability [4] 96.9% | viability [5] 98.5% | inhibition [6] 0.955% | RAM network inhibition [7] 3.98%

CC(=O)OC1c2c(ccc3ccc(=O)oc23)OC(C)(C)C1OC(=O)CC(C)C (stereo unspecified)
inactive: growth inhibition [1] -18.4% | growth inhibition [2] -10% | viability increase [3] 1.31% | viability [4] 84.7% | viability [5] 80.8% | inhibition [6] 1.1% | RAM network inhibition [7] 10%

CCCN1CCC(N(C)CCc2ccc(OC)c(OC)c2)CC1
inactive: growth inhibition [1] -7.87% | growth inhibition [2] -16.1% | viability increase [3] -0.93% | viability [4] 88.4% | viability [5] 94.5% | inhibition [6] 0.465% | RAM network inhibition [7] 2.37%

O=C1CCCC2=C1C(c1cn(-c3ccccc3)nc1-c1cccs1)c1c([nH]c(=O)[nH]c1=O)N2 (stereo unspecified)
inactive: growth inhibition [1] -11.2% | growth inhibition [2] -27.7% | viability increase [3] 1.36% | viability [4] 106% | viability [5] 99.1% | inhibition [6] 0.32% | RAM network inhibition [7] 2.19%

O=C(CSc1nc2c(c(=O)n1-c1ccc(Cl)cc1)SCC2)Nc1nccs1
inactive: growth inhibition [1] -2.95% | growth inhibition [2] -4.84% | viability increase [3] -2.93% | viability [4] 82.5% | viability [5] 78.4% | inhibition [6] 3.08% | RAM network inhibition [7] 5.03%

O=C(O)C1CCC(=O)N1C1c2ccccc2Oc2ccccc21 (stereo unspecified)
inactive: growth inhibition [1] 4.23% | growth inhibition [2] 4.63% | viability increase [3] 0.41% | viability [4] 96% | viability [5] 98.9% | inhibition [6] 0.57% | RAM network inhibition [7] 5.25%

Cc1ccccc1N1C(=O)c2sc3nc4c(c(=O)n3c2C1=O)CCC4
inactive: growth inhibition [1] 4.62% | growth inhibition [2] 25.2% | viability increase [3] -4.72% | viability [4] 97% | viability [5] 96.8% | inhibition [6] 1.5% | RAM network inhibition [7] 2.56%

CCOc1ccc(NC(=O)C2C3C=CC4(CN(C(C(=O)OC)C(C)C)C(=O)C24)O3)cc1 (stereo unspecified)
inactive: growth inhibition [1] -9.79% | growth inhibition [2] 5.85% | viability increase [3] -1.43% | viability [4] 108% | viability [5] 102% | inhibition [6] 1.31% | RAM network inhibition [7] 6.37%

Cn1cc(S(=O)(=O)Nc2ccc(F)cc2F)c(=O)n(C)c1=O
inactive: growth inhibition [1] -11.6% | growth inhibition [2] 0.815% | viability increase [3] 0.9% | viability [4] 98.8% | viability [5] 95% | inhibition [6] 1.39% | RAM network inhibition [7] 1.28%

COC(=O)CCC(=O)Nc1ccc(Br)cc1
inactive: growth inhibition [1] 8.2% | growth inhibition [2] 0.895% | viability increase [3] -1.52% | viability [4] 101% | viability [5] 95.4% | inhibition [6] 1.16% | RAM network inhibition [7] 6.37%

COc1ccc(-n2c(Cc3cccn3C)nnc2SCC(=O)Nc2ccc3c(c2)OCCO3)cc1
inactive: growth inhibition [1] 4.97% | growth inhibition [2] 8.29% | viability increase [3] -1.74% | viability [4] 103% | viability [5] 94.6% | inhibition [6] 1.61% | RAM network inhibition [7] 6.11%

Cc1ccc(-n2nc(C)c3c2OC(N)=C(C#N)C3c2cccs2)cc1 (stereo unspecified)
inactive: growth inhibition [1] -14.8% | growth inhibition [2] -26.3% | viability increase [3] -3.41% | viability [4] 90.5% | viability [5] 88.5% | inhibition [6] 1.91% | RAM network inhibition [7] 0.52%

CCn1cc(C(=O)NCC2CCCO2)c2cc(OC)c(OC)cc2c1=O (stereo unspecified)
inactive: growth inhibition [1] -8.12% | growth inhibition [2] -20.1% | viability increase [3] -1.89% | viability [4] 95.4% | viability [5] 101% | inhibition [6] 0.955% | RAM network inhibition [7] 1.29%

Cn1c(=O)oc2cc(S(=O)(=O)N3CCCC(C(=O)NCc4cccs4)C3)ccc21 (stereo unspecified)
inactive: growth inhibition [1] 2.14% | growth inhibition [2] 2.64% | viability increase [3] -1.73% | viability [4] 100% | viability [5] 93.4% | inhibition [6] 2.51% | RAM network inhibition [7] 6.45%

CCNc1nnc(-c2ccccc2OC)s1
inactive: growth inhibition [1] -2.37% | growth inhibition [2] 3.71% | viability increase [3] -0.41% | viability [4] 96% | viability [5] 103% | inhibition [6] -0.485% | RAM network inhibition [7] 5.21%

Cc1ccc(C(=O)Nc2ccc3c(c2)CCC3)o1
inactive: growth inhibition [1] -3.56% | growth inhibition [2] -9.54% | viability increase [3] -2.44% | viability [4] 77.5% | viability [5] 69.8% | inhibition [6] 0.895% | RAM network inhibition [7] -0.68%

From PubChem BioAssay
